Series [1] concerns Mus musculus. The series is described as follows: Toxicity in Balb/c mouse model of hypereosinophilia assessed as reduction in spleen weight at 350 umol/kg, ip dosed daily 2 hrs before allergen challenge for 3 days and measured 24 hrs after last dose. The class given is organism-based. Set-up: scale not given: the % may be the effect or the level left. Particulars: in vivo. The essentials: (§1)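 Same OVA model with i.p. dosing 2 h before each of the three challenges: neutraligands 350 μmol/kg in PBS/CMC 1%, AMD3100 12.6 μmol/kg, dexamethasone 2.5 μmol/kg. Body and spleen weight loss recorded 24 h after three daily administrations; n=6/group.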

For series [2], the system named is Mus musculus. Briefly: Toxicity in Balb/c mouse model of hypereosinophilia assessed as prostration at 350 umol/kg, ip dosed daily 2 hrs before allergen challenge for 10 days and measured 24 hrs after last dose. The series is classed as organism-based. Conditions: in vivo. The essentials:
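Mice given 10 daily administrations at 350 μmol/kg. Monitored for weight loss and for signs of toxicity, including prostration and bristly hair.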

The test system of series [3] is Mus musculus. Briefly: Toxicity in Balb/c mouse model of hypereosinophilia assessed as induction of spleen lesions at 350 umol/kg, ip dosed daily 2 hrs before allergen challenge for […] and measured 24 hrs after last dose by Gomori's trichrome staining based histological analysis. The series is classed as organism-based. Particulars: in vivo.
In series [4] the target is T1, C-C motif chemokine 17 (Homo sapiens) (UniProt Q92583).
T1 sequence (whole entry): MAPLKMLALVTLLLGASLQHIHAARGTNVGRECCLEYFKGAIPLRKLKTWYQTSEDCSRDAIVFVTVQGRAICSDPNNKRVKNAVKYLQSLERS
The series is described as follows: Binding affinity to CCL17 (unknown origin) assessed as inhibition of CCL17-induced increase in intracellular calcium level in EGFP-tagged CCR4 expressing HEK cells at 10 uM. (In general: A change in cytosolic calcium serves as a functional read-out for many receptors and channels.)

In series [5] the target is T2, C-C motif chemokine 5 (Homo sapiens) (UniProt P13501).
T2 sequence (whole entry): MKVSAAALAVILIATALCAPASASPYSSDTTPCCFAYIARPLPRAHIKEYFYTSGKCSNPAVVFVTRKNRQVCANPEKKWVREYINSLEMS
Briefly: Binding affinity to CCL5 (unknown origin) assessed as inhibition of CCL5-induced increase in intracellular calcium level in EGFP-tagged CCR5 expressing HEK cells at 10 uM.

Series [6] is described as follows: Chemical stability in pH 7.4 PBS buffer assessed as parent compound remaining at 10 uM incubated for 24 hrs by RP-HPLC method. The series is classed as physicochemical. Conditions: read-out: Stability. The essentials: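 Compound diluted from DMSO stock to 10 μM final (1% DMSO) in PBS pH 7.4, or in PBS with 10% w/w (2-hydroxypropyl)-β-cyclodextrin. Sampled at t0, 2, 4, 6 and 24 h and injected directly onto RP-HPLC. Percent remaining relative to t0 from peak area.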

In series [7] the test system is Mus musculus. Briefly: Inhibition of macrophages infiltration in Balb/c mouse model of 8 day model of allergic eosinophilic airway inflammation at 300 nmol/kg dosed intranasally 2 hrs before ovalbumin challenge by hemocytometry. The series is classed as functional, organism-based.
The subject of series [8] is Mus musculus. Briefly: Toxicity in Balb/c mouse model of hypereosinophilia assessed as reduction in body weight at 12.6 umol/kg, ip dosed daily 2 hrs before allergen challenge for 3 days and measured 24 hrs after last dose. The series is classed as organism-based. Conditions: in vivo. In a few lines: as §1
For series [9], the system named is Mus musculus. The series is described as follows: Inhibition of eosinophil infiltration in Balb/c mouse model of 8 day model of allergic eosinophilic airway inflammation at 300 nmol/kg dosed intranasally 2 hrs before ovalbumin challenge by hemocytometry. The series is classed as functional. Conditions: inhaled or nasal. In a few lines:
(§2)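 OVA/alum-sensitized Balb/c mice challenged intranasally with OVA on days 5–7. Compounds at 300 nmol/kg in 10% PBS/Cdx given intranasally 2 h before each challenge. BAL 24 h after the last challenge; eosinophils, neutrophils and lymphocytes counted by hemocytometer and differential cytospin; n=6/group.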

Series [10] in a line: Kinetic solubility in pH 7.4 HEPES-BSA buffer at 5 uM incubated for 24 hrs at 20 degC by HPLC method. The series is classed as physicochemical. Particulars: read-out: Kinetic_solubility. The essentials: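 Compound added from 10 mM DMSO stock to 5 μM in pH 7.4 HEPES-BSA buffer (1 g/L BSA), shaken 24 h at 20 °C. After centrifugation, supernatant concentration measured by HPLC against 5 and 10 μM standards.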

The nature of series [11]: Thermodynamic solubility in pH 7.4 PBS/Cdx buffer incubated for 24 hrs at 22 degC by HPLC method. The series is classed as physicochemical. Conditions: read-out: Therm_solubility. In a few lines: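 Powder dissolved to saturation in pH 7.4 PBS (100 mM sodium phosphate, 150 mM NaCl), or in PBS with 10% Cdx, and shaken 24 h. After centrifugation, supernatant quantified by HPLC against a per-compound calibration line prepared from the DMSO stock.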

Series [12] deals with C-C motif chemokine 2 (Homo sapiens) (UniProt P13500). The series is described as follows: Binding affinity to CCL2 (unknown origin) assessed as inhibition of CCL2-induced increase in intracellular calcium level in EGFP-tagged CCR2 expressing HEK cells at 10 uM.
Sequence of C-C motif chemokine 2 (Homo sapiens) (P13500 24-99 limits assumed): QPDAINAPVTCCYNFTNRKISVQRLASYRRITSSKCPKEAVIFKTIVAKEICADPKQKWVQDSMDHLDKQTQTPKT
For series [13], the target named is T3, C-C motif chemokine 22 (Homo sapiens) (UniProt O00626).
T3 sequence (whole entry): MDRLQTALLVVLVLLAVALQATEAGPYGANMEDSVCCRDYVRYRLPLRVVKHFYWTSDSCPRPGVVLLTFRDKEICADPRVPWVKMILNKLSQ
Briefly: Binding affinity to CCL22 (unknown origin) assessed as inhibition of CCL22-induced increase in intracellular calcium level in EGFP-tagged CCR4 expressing HEK cells at 10 uM.

For series [14], the system named is Mus musculus. Briefly: Anti-asthma activity in Balb/c mouse model of mouse model of hypereosinophilia assessed as inhibition of eosinophil recruitment at 1400 umol/kg, po dosed intranasally 2 hrs before ovalbumin challenge by hemocytometry. The series is classed as functional. Particulars: in the assay text read “po dosed” for “po dosed intranasally”. In a few lines:
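OVA-sensitized 9-week-old male Balb/c mice (50 μg OVA on 2 mg alum i.p., days 0–2; intranasal OVA 10 μg, days 5–7). Compound at 1400 μmol/kg in PBS/MC 0.5%/Tween 80 0.05% given by gavage 2 h before each challenge. BAL 24 h after the last challenge; eosinophils counted by hemocytometer and Diff-Quick cytospin (≥400 cells); n=6/group.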

Series [15] relates to Mus musculus. Briefly: Inhibition of lymphocytes infiltration in Balb/c mouse model of 8 day model of allergic eosinophilic airway inflammation at 300 nmol/kg dosed intranasally 2 hrs before ovalbumin challenge by hemocytometry. The series is classed as functional, organism-based. In a few lines:
as §2

For series [16], the system named is Mus musculus. The series is described as follows: Inhibition of eosinophil infiltration in Balb/c mouse model of 8 day model of allergic eosinophilic airway inflammation dosed intranasally 2 hrs before ovalbumin challenge by hemocytometry. The class given is functional, organism-based. The essentials: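 Same intranasal OVA model with dose-response treatment in PBS/Cdx 10% given 2 h before each challenge. Percent inhibition of BAL eosinophil recruitment; mean ± SEM, n=6/group.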

For series [17], the target named is Stromal cell-derived factor 1 (Homo sapiens, UniProt P48061). Briefly: Binding affinity to CXCL12 (unknown origin) assessed as inhibition of CXCL12 -induced increase in intracellular calcium level in EGFP-tagged CXCR4 expressing HEK cells at 10 uM. The series is classed as cell-based. The essentials: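 TRIC-r calcium assay, neutraligand protocol. Compound at 10 μM (DMSO control) tested against calcium responses triggered by 5 nM of each chemokine on its receptor line: CXCL12 on EGFP-CXCR4⁺ HEK, CCL17 or CCL22 on EGFP-CCR4⁺ HEK, CCL5 on EGFP-CCR5⁺ HEK, CCL2 on EGFP-CCR2⁺ HEK. Mean ± SD, n=3.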
Sequence of Stromal cell-derived factor 1 (P48061 whole entry): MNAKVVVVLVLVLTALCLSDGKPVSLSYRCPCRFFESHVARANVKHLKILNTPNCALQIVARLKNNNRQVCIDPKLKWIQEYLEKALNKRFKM

Data on 1 molecule can be found in ChEMBL document CHEMBL4145692, “Discovery of a Locally and Orally Active CXCL12 Neutraligand (LIT-927) with Anti-inflammatory Effect in a Murine Model of Allergic Airway Hypereosinophilia” (J Med Chem, 2018).

The inhibition in vivo is the relative decrease from the control value, in per cent.

The source made the active and inactive calls. The calls are words filed in the database; no cut-off is given here.

For `COc1cc(-c2cc(-c3ccc(Cl)cc3)nc(=O)[nH]2)ccc1O`, the Activity is 0% in series [1], “Non-Toxic” in series [2], “Non-Toxic” in [3] and “Non-Toxic” in series [8]. For the same molecule, the inhibition result in [4], in series [5], in [7], in series [12], in series [13] and in [15] was “inactive” throughout. The remaining at 24 h, 10 µM in series [6] is 100%. In series [9], the inhibition in vivo at 0.3 µmol/kg was 48%. For the same molecule, in series [10], the solubility kinetic at 24 h, 5 µM was over 5 µM. In series [11], the solubility thermodynamic at 24 h is over 5000 µM. The inhibition in vivo at 1400 µmol/kg in [14] came out at 62%. Also, in [16], the IC50 was 310 nmol/kg. Further, in series [17], the inhibition result was “Active”.
